How the values were obtained:
HFF = test: Visual cytotoxicity scored on HFF cells at the time of HCMV plaque enumeration.; type: functional, cell-based, Homo sapiens
Procedure, shortened: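 Stationary HFF cells not affected by the plaque-assay virus examined microscopically for cytotoxicity, scored at the time HCMV plaques were counted. Top concentration tested 100; averages of two or four experiments, some single.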

Human alphaherpesvirus 1 = test: Antiviral activity against herpes simplex virus type 1(HSV-1) ELISA method; type: functional, organism-based
KB = test: In vitro inhibition of KB cell proliferation.; type: functional, cell-based, Homo sapiens
Procedure, shortened: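 KB cells grown over two population doublings of untreated controls with compound; proliferation quantified by crystal violet staining and spectrophotometric reading of dye eluted from stained cells. Values are IC50s averaged from two or four experiments, some from a single experiment.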

Human betaherpesvirus 5 [1] = test: In vitro antiviral activity against human cytomegalovirus by plaque method.; type: functional, organism-based
Procedure, shortened: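 HCMV plaque reduction assay; result given as IC50 (concentration reducing plaque number by 50%). Averages from two or four experiments, some from a single experiment; highest concentration tested 100.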

Human betaherpesvirus 5 [2] = test: In vitro antiviral activity against human cytomegalovirus by yield reduction assay.; type: functional
Procedure, shortened: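 HCMV yield reduction assay; result given as IC90. Averages from two or four experiments, some single; highest concentration tested 100.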

L1210 = test: Inhibition of L1210 murine leukemic cells proliferation in vitro; type: functional, cell-based, Mus musculus
Procedure, shortened: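 L1210 murine leukemia cells grown with compound; cell counts taken at 0, 48 and 96 h. Where growth rate in treated cultures fell during the run, the 48–96 h rate was used.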

| IC50 (Human alphaherpesvirus 1; Human alphaherpesvirus 1) | IC50 (KB; Homo sapiens, KB) | IC50 (Human betaherpesvirus 5 [1]; Human betaherpesvirus 5) | IC90 (Human betaherpesvirus 5 [2]; Human betaherpesvirus 5) | IC50 (L1210; Mus musculus, L1210) | Structure (SMILES) | IC50 (HFF; Homo sapiens, HFF) | IC50 (L1210; l1210) | IC50 (HFF; hff) | IC50 (Human alphaherpesvirus 1) | IC50 (KB; kb) | IC50 (Human betaherpesvirus 5 [1]) | IC90 (Human betaherpesvirus 5 [2]) |
| --- | --- | --- | --- | --- | --- | --- | --- | --- | --- | --- | --- | --- |
| 21 µM | 88 µM | 19000 nM | 90 µM | – | N#Cc1cn(C2CCC(CO)O2)c2ncnc(N)c12 (stereo not given) | > 100 µM | – | – | – | – | – | – |
| 58 µM | 3 µM | 500 nM | 3 µM | 600 nM | NC(=S)c1cn(C2OC(CO)CC2O)c2ncnc(N)c12 (stereo not given) | 2.1 µM | – | – | – | – | – | – |
| 2.6 µM | 4 µM | 400 nM | 1.4 µM | 100 nM | N#Cc1cn(C2OC(CO)CC2O)c2ncnc(N)c12 (stereo not given) | 3 µM | – | – | – | – | – | – |
| 4.5 µM | 25 µM | 35000 nM | 13 µM | 80000 nM | N#Cc1cn([C@H]2C[C@H](O)[C@@H](CO)O2)c2ncnc(N)c12 | 66 µM | – | – | – | – | – | – |
| – | – | – | – | – | N#Cc1cn([C@@H]2O[C@H](CO)[C@@H](O)[C@H]2O)c2ncnc(N)c12 (stereo in doubt; 2) [TOYOCAMYCIN] | – | 100 nM | 0.3 µM | 0.4 µM | 0.1 µM | 300 nM | 0.3 µM |
| 41 µM | 176 µM | 5100 nM | > 100 µM | – | N#Cc1cn(C2C=CC(CO)O2)c2ncnc(N)c12 (stereo not given) | > 100 µM | – | – | – | – | – | – |
| 6 µM | 11 µM | 2500 nM | 12 µM | 24000 nM | NC(=S)c1cn(C2CCC(CO)O2)c2ncnc(N)c12 (stereo not given) | 29 µM | – | – | – | – | – | – |
| – | – | – | – | – | N#Cc1cn([C@@H]2O[C@H](CO)[C@@H](O)[C@H]2O)c2ncnc(N)c12 (stereo in doubt; A) [TOYOCAMYCIN] | – | – | 0.03 µM | – | – | 100 nM | – |
| 14 µM | 5 µM | 2700 nM | 5 µM | 3000 nM | NC(=S)c1cn(C2C=CC(CO)O2)c2ncnc(N)c12 (stereo not given) | 18 µM | – | – | – | – | – | – |
| – | – | – | – | – | N#Cc1cn([C@@H]2O[C@H](CO)[C@@H](O)[C@H]2O)c2ncnc(N)c12 (stereo in doubt; 6) [TOYOCAMYCIN] | – | – | – | – | 17 µM | – | 14 µM |
| 320 µM | – | – | 110 µM | 100000 nM | N#Cc1cn([C@@H]2O[C@H](CO)[C@@H](O)[C@@H]2N)c2ncnc(N)c12 | > 100 µM | – | – | – | – | – | – |
| 8.2 µM | 7 µM | 5700 nM | 15 µM | 3900 nM | NC(=S)c1cn([C@H]2C[C@H](O)[C@@H](CO)O2)c2ncnc(N)c12 | 41 µM | – | – | – | – | – | – |
| 28 µM | 2.5 µM | 1600 nM | 41 µM | 2000 nM | N=C(S)c1cn([C@@H]2O[C@H](CO)[C@@H](O)[C@@H]2N)c2ncnc(N)c12 | 73 µM | – | – | – | – | – | – |
| – | 0.5 µM | 3100 nM | – | 3000 nM | C[C@H]1OC(n2cc(C(=N)S)c3c(N)ncnc32)[C@H](O)[C@@H]1O (stereo not given in full) | 3.2 µM | – | – | – | – | – | – |

| Structure (SMILES) | IC50 (Human alphaherpesvirus 1; Human alphaherpesvirus 1) | IC50 (KB; Homo sapiens, KB) | IC50 (Human betaherpesvirus 5 [1]; Human betaherpesvirus 5) | IC90 (Human betaherpesvirus 5 [2]; Human betaherpesvirus 5) | IC50 (L1210; Mus musculus, L1210) | IC50 (HFF; Homo sapiens, HFF) | IC50 (L1210; l1210) | IC50 (HFF; hff) | IC50 (Human alphaherpesvirus 1) | IC50 (KB; kb) | IC50 (Human betaherpesvirus 5 [1]) | IC90 (Human betaherpesvirus 5 [2]) |
| --- | --- | --- | --- | --- | --- | --- | --- | --- | --- | --- | --- | --- |
| Nc1nc2c(ncn2COC(CO)CO)c(=O)[nH]1 [GANCICLOVIR] | – | > 100 µM | – | 1.8 µM | – | > 100 µM | – | – | – | – | – | – |
| NC(=S)c1cn([C@@H]2O[C@H](CO)[C@@H](O)[C@@H]2O)c2ncnc(N)c12 | 4.7 µM | 2 µM | 900 nM | 1.9 µM | 5000 nM | 29 µM | – | – | – | – | – | – |
| NC(=S)c1cn([C@@H]2O[C@H](CO)[C@@H](O)[C@H]2O)c2ncnc(N)c12 | – | 0.03 µM | 400 nM | 0.1 µM | 30 nM | 0.32 µM | – | – | – | – | – | – |
| NC(=S)c1cn([C@@H]2O[C@H](CO)[C@H](O)[C@H]2O)c2ncnc(N)c12 | 1.9 µM | 1 µM | 600 nM | 0.4 µM | 500 nM | 0.6 µM | – | – | – | – | – | – |
